# KDM4C inh = inhibitors of GASC-1 (KDM4C) histone demethylase, primary screen, biochemical, single concentration HTS. AID 720574, 2013. GST-KDM4C 2-372, H3K9me3 peptide, LANCE TR-FRET. inhibition, % at 12.5 µM. 96,000 tested, 0.15% active;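 active = mean replicate inhibition above about 25%, with at least 55% of replicates also reaching it, limit read from the data, passing the limit was not always enough; inconclusive = only one of those two conditions met; inactive = neither condition met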
#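 reagent = H3K9me3 peptide substrate, Fe(II), 2-oxoglutarate | system = GST-tagged GASC-1 (JMJD2C) catalytic fragment, aa 2-372 | amount = enzyme final amount 10 nM | read-out = Fall in 671/618 emission ratio as inhibition | medium = HEPES buffer, pH 7.5, plus ascorbate | schedule = 30 min reaction, 60 min detection, RT | measured by = LANCE TR-FRET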
# IDH1 R132H inh = inhibitors of IDH1 R132H reductase, primary screen, biochemical, plate reader, single point; inhibition, % at 10 µM; diaphorase/resazurin fluorescence, 60 min; 70,000 tested, 0.18% active; AID 624101, 2012; Isocitrate dehydrogenase [NADP] cytoplasmic (Homo sapiens), O75874; in the data active = inhibition above about 34%; inconclusive = no clear call, values can overlap the other calls; inactive = below about 11%;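 note: 0% = DMSO and 100% = no enzyme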
# Target sequence (O75874 whole entry R132H): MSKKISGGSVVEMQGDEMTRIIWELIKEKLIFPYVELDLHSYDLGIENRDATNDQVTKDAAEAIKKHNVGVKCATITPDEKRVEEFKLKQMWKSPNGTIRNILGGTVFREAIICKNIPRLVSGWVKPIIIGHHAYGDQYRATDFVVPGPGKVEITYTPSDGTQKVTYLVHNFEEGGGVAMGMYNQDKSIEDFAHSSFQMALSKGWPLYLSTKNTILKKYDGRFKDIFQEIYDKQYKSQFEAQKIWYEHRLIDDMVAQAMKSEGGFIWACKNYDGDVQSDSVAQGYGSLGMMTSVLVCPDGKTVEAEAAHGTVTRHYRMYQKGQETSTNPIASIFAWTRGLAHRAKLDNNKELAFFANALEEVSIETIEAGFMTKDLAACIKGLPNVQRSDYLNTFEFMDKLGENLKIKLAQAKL
# Pf Dd2 growth = P. falciparum Dd2 growth inhibitors, primary screen, SYBR Green fluorescence, single dose replicates; 72 h; hits give low values; activity change, % at 10 µM; 94,000 tested, 2.3% active; AID 1159554, 2015; in the data active = activity change below about -80%; inconclusive = no clear call, values can overlap the other calls
# T cruzi growth-1 = T. cruzi intracellular proliferation inhibitors, primary screen, cell-based, beta-gal Tulahuen parasites, NIH3T3 host, luminescence. 77,000 tested, 5.9% active. AID 624255, 2012. inhibition, % at 8.34 µM. T. cruzi beta-gal in NIH3T3, GalScreen luminescence, 90 h;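 active = mean inhibition above about 93%, with at least 55% of replicates each passing it, limit read from the data, passing the limit was not always enough; inconclusive = only one of those two conditions holds; inactive = neither condition holds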
# T cruzi growth-2 = T. cruzi intracellular proliferation inhibitors, confirmation, cell-based, NIH3T3 host, beta-gal parasite, luminescence, cherry-pick | inhibition, % at 8.35 µM | 5,600 tested, 72% active | T. cruzi beta-gal in NIH3T3, GalScreen luminescence, 90 h | AID 651739, 2012 | shares compounds with T cruzi growth-1;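 active = mean replicate inhibition above about 95% and at least 55% of replicates individually reaching it, limit read from the data; inconclusive = only one of the two criteria is met; inactive = neither criterion is met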
# T cruzi growth-3 = inhibitors of intracellular T. cruzi replication, confirmation, NIH3T3 host cells, beta-gal parasites, cherry-pick, set 2 | inhibition, % at 2.09 µM | T. cruzi beta-gal in NIH3T3, GalScreen luminescence, 90 h | 5,600 tested, 21% active | shares compounds with T cruzi growth-1;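 active = mean inhibition above about 95%, with at least 55% of replicates also reaching it, limit read from the data; inconclusive = meets just one of the two conditions; inactive = meets neither condition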;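 note: plate controls were neutral control median for no effect and positive control median for full effect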
# 3T3 cytotox = cytotoxicity in mouse NIH/3T3 fibroblasts, confirmation, cytotoxicity control for T. cruzi proliferation inhibitor project, cell-based, cherry-pick, single point. 5,600 tested, 14% active. cytotoxicity (signal decrease), % at 8.35 µM. NIH/3T3 viability, CellTiter-Glo ATP luminescence, 90 h. shares compounds with T cruzi growth-1;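 active = mean signal decrease across replicates above about 35% based on untreated-well scatter, with enough replicates individually passing, limit read from the data; inconclusive = no rule stated though some were filed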;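 note: 0% = median of neutral control wells and 100% = median of positive control wells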
# 3T3 cytotox 2 = NIH/3T3 fibroblast cytotoxicity, confirmation, cytotoxicity control, cell-based, cherry-pick, single point, set 2 | inhibition, % at 24.9 µM | 5,600 tested, 56% active | shares compounds with T cruzi growth-1 | AID 651744, 2012 | NIH/3T3 viability, CellTiter-Glo ATP luminescence, 90 h;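 active = mean loss of cell viability signal at or above a set limit, and enough replicates individually reaching it; inconclusive = meets only the mean limit or only the replicate share; inactive = meets neither condition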;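 note: 0% = median of neutral control wells and 100% = median of positive control wells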
# * = called active by the depositor; ? = inconclusive; . = not tested or not shown. Rows were chosen to be rich in hits. Some 5.8% of all compounds tested hit in one or more screens of this group.
SMILES,KDM4C inh,IDH1 R132H inh,Pf Dd2 growth,T cruzi growth-1,T cruzi growth-2,T cruzi growth-3,3T3 cytotox,3T3 cytotox 2
CC(C)CC#Cc1ccc2c(c1)O[C@@H](CN(C)C(=O)Nc1ccccc1F)[C@H](C)CN([C@H](C)CO)S2(=O)=O,-2,0,-66,115*,109*,42,29,78*
O=C(c1cnccn1)N1CC(=O)N2[C@@H](CO)[C@@H](c3ccc(C#CC4CCCC4)cc3)[C@@H]2C1,0,.,4,.,.,.,.,.
COC(=O)C[C@H]1CC[C@@H](NS(=O)(=O)c2ccc(OC)cc2)[C@@H](CO)O1,-2,0,5,16,.,.,.,.
C[C@@H]1CN([C@H](C)CO)S(=O)(=O)c2ccc(C#CC(C)(C)O)cc2O[C@@H]1CN(C)Cc1ccncc1,1,8,25,29,.,.,.,.
CC(C)CC#Cc1cnc2c(c1)C(=O)N([C@@H](C)CO)C[C@H](C)[C@@H](CN(C)C(=O)C1CCCCC1)O2,-1,-2,-34,122,.,.,.,.
CN1CCN(CCCn2c(-c3ccccc3)cn3c4ccccc4nc23)CC1,.,0,.,.,.,.,.,.
C[C@@H]1CCCCO[C@@H](CN(C)CC2CCCCC2)[C@H](C)CN([C@H](C)CO)C(=O)c2cc(NC(=O)NC3CCCCC3)ccc2O1,-1,0,-73,106*,104*,84,3,107*
CCCC#Cc1ccc2c(c1)O[C@H](CN(C)C(=O)C1CCC1)[C@@H](C)CN([C@H](C)CO)S2(=O)=O,2,0,-41,?,?,42,-11,4
C[C@@H]1CCCCO[C@H](CN(C)C(=O)CCC(F)(F)F)[C@@H](C)CN([C@H](C)CO)C(=O)c2cc(NS(=O)(=O)c3ccc(Cl)cc3)ccc2O1,5,.,-22,88,.,.,.,.
Cc1cc(C)cc(N2C(=O)CC(SCC(=O)Nc3ccc(Cl)cc3)C2=O)c1 (stereo unspecified),.,-1,.,.,.,.,.,.
COCC#Cc1ccc2c(c1)O[C@H](CN(C)S(=O)(=O)c1ccc(F)cc1)[C@H](C)CN([C@@H](C)CO)S2(=O)=O,5,2,-53,101*,76,18,9,55*
C[C@H]1CN([C@@H](C)CO)S(=O)(=O)c2ccc(-c3cccnc3)cc2O[C@@H]1CN(C)Cc1ccncc1,-2,23,-2,?,101*,63,12,28*
CC(C)CC#Cc1cnc2c(c1)C(=O)N([C@@H](C)CO)C[C@@H](C)[C@@H](CN(C)Cc1ccc(F)cc1)O2,0,-1,-57,?,108*,58,5,57*
CO[C@@H]1CN(C)C(=O)c2cc(NS(=O)(=O)c3cn(C)cn3)ccc2OC[C@@H](C)N(Cc2ccc(C(F)(F)F)cc2)C[C@H]1C,1,0,9,35,.,.,.,.
Cc1ccc(S(=O)(=O)Nc2cccc3c2O[C@@H](CN(C)Cc2ccc(C(F)(F)F)cc2)[C@@H](C)CN([C@H](C)CO)C3=O)cc1,-1,1,-13,102*,109*,68,30,87*
COc1ccccc1-c1ccc2c(c1)O[C@H](CN(C)C)[C@@H](C)CN([C@@H](C)CO)S2(=O)=O,-1,0,-7,106*,98*,36,13,46*
O=C(Nc1cc(F)ccc1F)N1CCCCN2[C@H](C1)[C@H](c1ccc(-c3ccncc3)cc1)[C@@H]2CO,0,.,0,85,.,.,.,.
C[C@H]1CN([C@@H](C)CO)C(=O)c2cc(/C=C/c3ccccc3)cnc2O[C@@H]1CN(C)Cc1ccncc1,4,-3,-32,85,.,.,.,.
C[C@H]1CCCCO[C@H](CN(C)CC2CCCCC2)[C@@H](C)CN([C@@H](C)CO)C(=O)c2cc(NC(=O)Nc3ccc(F)cc3)ccc2O1,-2,0,-83*,115*,97*,114*,47*,103*
C[C@@H](O)C#Cc1ccc2c(c1)O[C@H](CN(C)C(=O)CN(C)C)[C@@H](C)CN([C@@H](C)CO)S2(=O)=O,1,0,22,15,.,.,.,.
COc1ccc(S(=O)(=O)N(C)C[C@@H]2OCCCC[C@@H](C)Oc3ccc(NC(=O)Cc4ccccc4)cc3C(=O)N([C@@H](C)CO)C[C@H]2C)cc1,1,3,-61,90,.,.,.,.
Cc1noc(C)c1S(=O)(=O)Nc1ccc2c(c1)C(=O)N([C@H](C)CO)C[C@H](C)[C@@H](CN(C)Cc1ccc(C(F)(F)F)cc1)OCCCC[C@@H](C)O2,0,.,11,96*,106*,24,13,4
COc1ccc(S(=O)(=O)N(C)C[C@@H]2Oc3cc(C#CC4CC4)ccc3S(=O)(=O)N([C@@H](C)CO)C[C@@H]2C)cc1,0,.,-53,110*,104*,101*,-19,27*
O=C(Nc1ccccc1F)N1CCCCN2[C@H](CO)[C@H](c3ccc(C#Cc4cccnc4)cc3)[C@H]2C1,-1,.,-49,101*,109*,64,27,70*
COc1ccc(NC(=O)N(C)C[C@@H]2Oc3ccc(NC(=O)Nc4ccc(C(F)(F)F)cc4)cc3C(=O)N([C@H](C)CO)C[C@H]2C)cc1,10,.,-71,21,.,.,.,.
SMILES,KDM4C inh,IDH1 R132H inh,Pf Dd2 growth,T cruzi growth-1,T cruzi growth-2,T cruzi growth-3,3T3 cytotox,3T3 cytotox 2
O=C(C[C@@H]1CC[C@H]2[C@@H](COC[C@H](O)CN2C(=O)Nc2ccc(Cl)c(Cl)c2)O1)NCc1ccccc1,0,.,3,94,.,.,.,.
C[C@@H]1CN([C@H](C)CO)C(=O)Cc2cc(NC(=O)Cc3cn(C)c4ccccc34)ccc2O[C@H]1CN(C)S(=O)(=O)c1cn(C)cn1,0,-29,10,22,.,.,.,.
C[C@H]1CN([C@@H](C)CO)C(=O)Cc2cc(NC(=O)NC3CCCCC3)ccc2O[C@H]1CN(C)Cc1ccc(C(=O)Nc2ccccc2N)cc1,-1,5,.,.,.,.,.,.
COc1ccc(C#Cc2ccc([C@H]3[C@@H](CO)N4CCCCN(C(=O)Nc5ccccc5)C[C@@H]34)cc2)cc1,-3,.,-32,125*,111*,114*,12,30*
CCNC(=O)[C@@H]1[C@@H](CO)[C@@H]2Cn3c(ccc(-c4ccccc4OC)c3=O)[C@@H]2N1CC,2,.,11,12,.,.,.,.
CCC(=O)N1CC(=O)N2[C@H](C1)[C@@H](c1ccc(C#CC3CCCCC3)cc1)[C@@H]2CO,0,.,12,.,.,.,.,.

# High-throughput results (PubChem)
